# Source: ChEMBL document CHEMBL6134766, “Design, synthesis, and evaluation of benzhydrylpiperazine-based novel dual COX-2/5-LOX inhibitors with anti-inflammatory and anti-cancer activity” (RSC Med Chem, 2025)
# Calls of active or inactive are those of the source. The calls are words filed in the database; no cut-off is given here.
# How the values were obtained:
# MIA PaCa-2 = test: Cytotoxicity against human MIA PaCa-2 cells assessed as growth inhibition incubated for 48 hrs by SRB assay; conditions: MIA PaCa-2, 48 h
# Drosophila [1] = test: Toxicity in wild-type Drosophila assessed as reduction in eclosion rate at 200 uM, po via food to female and male flies and measured in F1 generation flies after 15 days; type: organism-based; parameters: scale not given: the % may be the effect or the level left; conditions: in vivo, 360 h, time 15 day
# Procedure, shortened: (§1)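 Ten virgin female and male Oregon R+ flies crossed on food containing compound (1, 10, 50, 100 or 200 μM), held at 24 ± 1 °C; F1 generation followed 15 days; percent eclosion versus untreated controls; Dunnett's multiple comparisons.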
# Drosophila [2] = test: Toxicity in wild-type Drosophila assessed as eclosion rate at 100 uM, po via food to female and male flies and measured in F1 generation flies after 15 days; type: organism-based; conditions: in vivo, 360 h, time 15 day
# Procedure, shortened: as §1
# [3] = Toxicity in wild-type Drosophila assessed as lethal dose administered orally via food to female and male flies and measured in F1 generation flies after 15 days; type: organism-based; conditions: both, in vivo, route po, time 15 day, read-out: LD50
# Procedure, shortened: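 Wild-type Oregon R+ flies (10 virgin females and males) were crossed on standard food containing 1, 10, 50, 100 or 200 μM compound and kept at 24 ± 1 °C. The F1 generation was followed for 15 days, scoring percent adult eclosion against an untreated control. LD50 was derived from the eclosion data, with Dunnett's test.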
# Drosophila [4] = test: Anti-cancer activity in Drosophila harboring UAS-Ras V12 mutant assessed as increase in early pupal developmental differentiation at 10 to 50 uM, po; type: functional, organism-based; conditions: dose 10-50 µM
# Procedure, shortened: (§2)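 UAS-RasV12 glial glioblastoma model (repo-GAL4/UAS-RasV12) in Drosophila, with Oregon R+ wild-type flies as control. Flies reared at 24 ± 1 °C on standard corn food containing compound at 10 or 50 μM. Percent of animals at each developmental stage (third instar larva, pupa) scored. Significance by Tukey's multiple comparisons test.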
# Drosophila [5] = test: Anti-cancer activity in Drosophila harboring UAS-Ras V12 mutant assessed as improvement in third instar larval survivability at 10 to 50 uM, po; type: functional, organism-based; conditions: dose 10-50 µM
# Procedure, shortened: as §2
# [6] = Cmax in male Wistar rat at 10 mg/kg, po measured up to 24 hrs by HPLC analysis; type: ADME, organism-based; conditions: in vivo
# Procedure, shortened: (§3)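 Overnight-fasted male Wistar rats, 200–250 g, single 10 mg kg−1 p.o. in 0.3% sodium CMC; blood at 0, 0.5, 1, 2, 4, 8, 16, 24 h into heparin tubes; plasma MeOH-extracted, HPLC (MeOH:H2O 85:15, 254 nm) against calibration curve; extravascular non-compartmental analysis; mean ± SD (n = 3).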
# Drosophila [7] = test: Anti-cancer activity in Drosophila harboring UAS-Ras V12 mutant assessed as rescue of third instar larval lethality at 10 to 50 uM, po; type: functional, organism-based; conditions: dose 10-50 µM
# Procedure, shortened: as §2
# Drosophila [8] = test: Anti-cancer activity in Drosophila harboring UAS-Ras V12 mutant assessed as improvement in pupal development at 10 uM, po; type: functional, organism-based
# Procedure, shortened: as §2
# COLO 205 = test: Cytotoxicity against human COLO 205 cells assessed as growth inhibition incubated for 48 hrs by SRB assay; conditions: COLO 205, 48 h
# Drosophila [9] = test: Toxicity in wild-type Drosophila assessed as eclosion rate at 1 uM, po via food to female and male flies and measured in F1 generation flies after 15 days; type: organism-based; conditions: in vivo, 360 h, time 15 day
# Procedure, shortened: as §1
# Drosophila [10] = test: Anti-cancer activity in Drosophila harboring UAS-Ras V12 mutant assessed as improvement in larval development to pupal transition at 10 to 50 uM, po; type: functional, organism-based; conditions: dose 10-50 µM
# Procedure, shortened: as §2
# Drosophila [11] = test: Toxicity in wild-type Drosophila assessed as eclosion rate at 50 uM, po via food to female and male flies and measured in F1 generation flies after 15 days; type: organism-based; conditions: in vivo, 360 h, time 15 day
# Procedure, shortened: as §1
# [12] = Tmax in male Wistar rat at 10 mg/kg, po measured up to 24 hrs by HPLC analysis; type: ADME, organism-based; conditions: in vivo
# Procedure, shortened: as §3
# [13] = Half life in male Wistar rat at 10 mg/kg, po measured up to 24 hrs by HPLC analysis; type: ADME, organism-based; conditions: in vivo
# Procedure, shortened: as §3
# A549 = test: Cytotoxicity against human A549 cells assessed as growth inhibition incubated for 48 hrs by SRB assay; conditions: A549, 48 h
compound,measurement,setting,value
Clc1ccc(-c2nnc(CN3CCN(C(c4ccccc4)c4ccc(Cl)cc4)CC3)o2)cc1 (stereo unspecified),GI50,MIA PaCa-2,2320 nM
same,Activity,Drosophila [1],24%
same,Activity,Drosophila [2],< 50%
same,LC50 at 360 h,[3],100000 nM
same,Activity,Drosophila [4],Active
same,Activity,Drosophila [5],Active
same,Cmax,[6],10300 ng/mL
same,Activity,Drosophila [7],Active
same,Activity,Drosophila [8],Active
same,GI50,COLO 205,1220 nM
same,Activity,Drosophila [9],~ 92%
same,Activity,Drosophila [10],Active
same,Activity,Drosophila [11],> 70%
same,Tmax,[12],3 h
same,half-life,[13],2.11 h
same,GI50,A549,731 nM
